Assay results pooled from the literature.
Each line is one published result; the experiments were not run side by side.
Target: Glycogen synthase kinase-3 beta (GSK3B, Homo sapiens, UniProt P49841)
Method: competition with immobilised ligand

O=C(Nc1ccc(Oc2ccc(F)cc2)cc1)N1CCc2ncccc2[C@H]1c1ccc(F)cc1 gave a remaining binding of 100% (cell-free assay; 1 µM).
The remaining binding of COc1ncc2cc3ccccc3nc2c1C#N is reported as 99% (cell-free assay; 5 µM).
For CN(C)C(=O)Cn1cc(-c2nc(C3(c4ccc(-c5cnc(N)nc5)cc4)CC3)no2)cn1, the remaining binding was 81% (cell-free assay; 1 µM).
O=C(c1ccc(Nc2nccc(-c3cc4ccccc4s3)n2)cc1)N1CCC(N2CCCC2)CC1 has a remaining binding of 95% (binding; 1 µM).
With COc1cnc(Nc2cccc(S(N)(=O)=O)c2)nc1N1CCN(c2ccccc2)C(=O)C1 the remaining binding was 91% (binding; 1 µM).
CCN1CCN(Cc2ccc(C(=O)Nc3ccc(C)c(Oc4ccc5c(c4)CC(=O)N5)c3)cc2C(F)(F)F)CC1 has a remaining binding of 100% (binding; 1 µM).
CN(CCCC(F)(F)F)c1nccc(-c2cnn3ncccc23)n1 has a remaining binding of 87% (binding; 1 µM).
With CN(C)CC#Cc1ccc(OCCCc2sc(N3CCc4cccc(C(=O)Nc5nc6ccccc6s5)c4C3)nc2C(=O)O)c(F)c1 the remaining binding was 93% (cell-free assay; 1 µM).
O=C(Nc1c[nH]nc1C(=O)NC1CCNCC1)c1cc(F)cc(F)c1 has a remaining binding of 0.5% (binding; 1 µM).
With O=C(NCCCN1CCOCC1)c1ccc(Nc2ncc(Cl)c(-c3ccc(Cl)s3)n2)cc1 the remaining binding was 95% (binding; 1 µM).
For FC(F)(F)Oc1cccc(-c2cnc3ccc(-c4ccncc4)nn23)c1, the remaining binding was 78% (cell-free assay; 5 µM).
c1cnn2ncc(-c3ccnc(N4CCC45COC5)n3)c2c1 gave a remaining binding of 77% (binding; 1 µM).
CC(C)CC(=O)N1CCc2nc(-c3ccc(Br)cc3)nc(N(C)Cc3ccccc3)c2C1 has a remaining binding of 100% (cell-free assay; 0.1 µM).
The remaining binding of C[C@@H](c1ccc(-n2cnc3c(N)ncnc32)cc1)N1CCc2nn(C)c(Cc3ccccc3)c2C1=O is reported as 58% (binding; 0.1 µM).
The remaining binding of C[C@@H]1CN(c2ccc3ncc(-c4ccc5[nH]nc(C6CC6)c5c4)n3n2)C[C@H](C)O1 is reported as 76% (binding; 50 nM).
COc1cc(-c2cn(C3CCc4ccccc4N(CC(F)(F)F)C3=O)nn2)ccc1-n1ccc(C)n1 (stereo not shown) has a remaining binding of 85% (cell-free assay; 1 µM).
Nc1ncc2c(n1)-c1c([nH]c3ccc(C#CC4CC4)cc13)CCCC2 has a remaining binding of 98% (binding; 1 µM).
CN([C@@H]1CCc2c(CC(=O)O)c3ccccc3n2C1)S(=O)(=O)c1ccc(F)cc1 has a remaining binding of 93% (cell-free assay; 1 µM).
For Cc1cnc(Nc2ccc(C(=O)N3CCC(N4CCCC4)CC3)cc2)nc1-c1cc2ccccc2s1, the remaining binding was 51% (binding; 1 µM).
